Assay results collected from several papers.
Protocols differ between the studies behind these lines.
Target: Bone morphogenetic protein receptor type-1A (BMPR1A, Homo sapiens, UniProt P36894)

O=C(NCC1CCOCC1)c1n[nH]cc1NC(=O)c1c(F)cccc1F gave a remaining binding of 89% (binding; competition with immobilised ligand; 1 µM).
With CS(=O)(=O)NCC[C@H](NC(=O)c1cncc2c1cnn2-c1ccc(F)cc1)c1ccnc(S(C)(=O)=O)c1 the remaining binding was 92% (binding; competition with immobilised ligand; 1 µM).
For CN(C)c1ncc(F)c(-c2cnn3ncccc23)n1, the remaining binding was 100% (binding; 1 µM).
The remaining binding of O=C(c1ccc(Nc2ncc(Cl)c(-c3cc4ccccc4s3)n2)cc1)N1CCC(N2CCCC2)CC1 is reported as 60% (binding; competition with immobilised ligand; 1 µM).
CNC(=O)[C@@H]1CC[C@@H](n2c(-c3ccc4cnccc4c3)nc3ccc(C(=O)NCc4cccc(C(N)=O)c4)cc32)C1 gave a remaining binding of 92% (binding; competition with immobilised ligand; 1 µM).
The remaining binding of CN(C)c1ncnc(-c2ccc3nc(Nc4cc(CN5CCN(C(=O)CC(F)(F)F)CC5)ccn4)[nH]c3c2)c1Cl is reported as 95% (cell-free assay; competition with immobilised ligand; 1 µM).
For c1cncc(-c2cccc(Nc3nccc(NC4CCCCC4)n3)c2)c1, the remaining binding was 73% (binding; competition with immobilised ligand; 10 µM).
With CN(c1nccc(-c2cnn3ncccc23)n1)C1CC1 the remaining binding was 78% (binding; 1 µM).
For Cc1nccc(COC(=O)N2C[C@@H]3[C@@H](CNC(=O)c4ccc5[nH]nnc5c4)[C@@H]3C2)n1, the remaining binding was 85% (binding; competition with immobilised ligand; 1 µM).
The remaining binding of O=C(c1ccc(Nc2nccc(-c3cc4ccccc4s3)n2)cc1)N1CCC(N2CCCC2)CC1 is reported as 75% (binding; competition with immobilised ligand; 1 µM).
For COc1cnc(Nc2cccc(S(N)(=O)=O)c2)nc1N1CCN(c2ccccc2)CC1, the remaining binding was 100% (binding; competition with immobilised ligand; 1 µM).
With Nc1ncc2c(n1)-c1c([nH]c3ccc(C#CC4CC4)cc13)CCCC2 the remaining binding was 95% (binding; competition with immobilised ligand; 1 µM).
For Cc1cnc(Nc2ccc(C(=O)N3CCC(N4CCCC4)CC3)cc2)nc1-c1cc2ccccc2s1, the remaining binding was 60% (binding; competition with immobilised ligand; 1 µM).
CN(CCCC(F)(F)F)c1nccc(-c2cnn3ncccc23)n1 gave a remaining binding of 83% (binding; 1 µM).
With O=C(NS(=O)(=O)c1ccc(NCC2CCOCC2)c([N+](=O)[O-])c1)c1ccc(N2CCN(Cc3ccc(C(F)(F)F)cc3-c3ccc(Cl)cc3)CC2)cc1Oc1cnc2[nH]ccc2c1 the remaining binding was 81% (cell-free assay; competition with immobilised ligand; 1 µM).
N[C@H]1CCN(c2nccc(-c3cnn4ncccc34)n2)C1 has a remaining binding of 75% (binding; 1 µM).
For FC(F)(F)c1ccc2c(c1)nc(-c1cccnc1)n2C1CC1, the remaining binding was 93% (cell-free assay; competition with immobilised ligand; 1 µM).
The remaining binding of c1cnn2ncc(-c3ccnc(N4CCC45COC5)n3)c2c1 is reported as 88% (binding; 1 µM).
With CC(=O)N1CCC(c2ccc(C(=O)NC(=N)N)cc2C(F)(F)F)CC1 the remaining binding was 100% (binding; competition with immobilised ligand; 1 µM).
For C=CC(=O)N1CCC(C(=O)NCC(=O)N2CCN(c3nc(-c4cnc(N)nc4C(F)F)nc(N4CCOCC4)n3)CC2)CC1, the remaining binding was 80% (binding; competition with immobilised ligand; 1 µM).
